Laboratory results published in ChEMBL document CHEMBL1145854, “Characteristics of selenazolidine prodrugs of selenocysteine: toxicity and glutathione peroxidase induction in V79 cells” (J Med Chem, 2003).

How the values were obtained:
Conditions in all cases: Cricetulus griseus
[1] = system: V79; experiment: Glutathione peroxidase activity in V79 cells at 100 uM expressed as fold induction of GPx activity to control value; type: cell-based
Summary of the method: (§1)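 V79 cells (5.0×10^5 per flask) adhered overnight, then exposed 48 h to compound in complete medium (pH 7–7.5), followed by 24 h in fresh medium. Cells were sonicated in Tris-HCl (50 mM, pH 7.5, EDTA, 2-mercaptoethanol) and centrifuged. Supernatant GPx was read as NADPH loss at 340 nm over 3 min with tert-butyl hydroperoxide, normalised to Bradford protein (N = 9), and given as fold over untreated control.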

[2] = system: V79; experiment: Cytotoxicity activity against V79 cells; type: functional, cell-based
Summary of the method: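 V79 cells kept in D-MEM with 10% Fetal Clone I serum at 37 °C, 5% CO2, then seeded in 96-well plates and allowed to adhere overnight. Exposed 2 days to compound (0–3000 µM, pH 7–7.5, in complete medium). Viability read by MTS (2 h, 490 nm), expressed as percent of untreated control. IC50 taken by regression of viability vs concentration.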

[3] = system: V79; experiment: Glutathione peroxidase activity in V79 cells at 20 uM expressed as fold induction of GPx activity to control value; type: cell-based; summary of the method: as §1

Structure (SMILES)	Fold induction [1]	IC50 [2]	Fold induction [3]
CC1N[C@@H](C(=O)O)C[Se]1 (some centres undefined)	1.3	160 µM	
O=C1N[C@@H](C(=O)O)C[Se]1	1.4	> 3000 µM	
CC1N[C@H](C(=O)O)C[Se]1 (some centres undefined)	2.1	79 µM	
O=[Se](=O)(O)O [SODIUM SELENATE]	1.9	292 µM	
C[Se]C[C@H](N)C(=O)O [METHYLSELENOCYSTEINE]	1.5	472 µM	
C[Se]CC[C@H](N)C(=O)O [SELENOMETHIONINE]	1.8	267 µM	
O=C1N[C@H](C(=O)O)C[Se]1	4.6	451 µM	
O=[Se](O)O [SODIUM SELENITE]		17 µM	
O=C(O)[C@@H]1C[Se]CN1	5.9	317 µM	
N#C[Se]Cc1ccc(C[Se]C#N)cc1		12 µM	1.5
